Laboratory results as given in ChEMBL document CHEMBL4825764, “Flavonoid Monomers as Potent, Nontoxic, and Selective Modulators of the Breast Cancer Resistance Protein (ABCG2)” (J Med Chem, 2021).
Active and inactive are the calls of the source. The rule behind the calls is not given here.

Key:
Homo sapiens [1] = species: Homo sapiens; experiment: Selectivity index, ratio of EC50 for inhibition of P-gp (unknown origin) expressed in LCC6MDR cells assessed as reversal of paclitaxel resistance to EC50 for inhibition of BCRP (unknown origin) transfected in HEK293/R2 cells assessed as reversal of topotecan resistance; format: cell-based
Outline: (§1)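 Selectivity index is the EC50 against the other transporter's line divided by the EC50 in the BCRP line. All values come from 5-day MTS reversal assays. These use topotecan in HEK293/R2 (0–2000 nM) or MCF7-MX100 (0–100 μM), doxorubicin in 2008/MRP1, and paclitaxel in LCC6MDR, each with modulator at 0–1000 nM.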

Homo sapiens [2] = species: Homo sapiens; experiment: Selectivity index, ratio of EC50 for inhibition of MRP1 (unknown origin) expressed in 2008/MRP1 cells assessed as reversal of doxorubicin resistance to EC50 for inhibition of BCRP (unknown origin) transfected in HEK293/R2 cells assessed as reversal of topotecan resistance; format: cell-based; outline: as §1
Homo sapiens [3] = species: Homo sapiens; experiment: Selectivity index, ratio of EC50 for inhibition of P-gp (unknown origin) expressed in LCC6MDR cells assessed as reversal of mitoxantrone resistance to EC50 for inhibition of BCRP (unknown origin) expressed in HEK293/R2 cells assessed as reversal of mitoxantrone resistance; format: cell-based
Outline: (§2)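 Selectivity index is the EC50 in 2008/MRP1 or LCC6MDR divided by the EC50 in HEK293/R2. All three lines were measured by 5-day mitoxantrone co-incubation with modulator, with MTS/PMS read-out at 490 nm.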

Homo sapiens [4] = species: Homo sapiens; experiment: Selectivity index, ratio of EC50 for inhibition of MRP1 (unknown origin) expressed in 2008/MRP1 cells assessed as reversal of mitoxantrone resistance to EC50 for inhibition of BCRP (unknown origin) expressed in HEK293/R2 cells assessed as reversal of mitoxantrone resistance; format: cell-based; outline: as §2
[5] = biological target: T1, Broad substrate specificity ATP-binding cassette transporter ABCG2 (Homo sapiens, UniProt Q9UNQ0); experiment: Inhibition of BCRP (unknown origin) expressed in human HEK293/R2 cells assessed as increase in intracellular topotecan accumulation by measuring fold change at 1 uM after 2 hrs in presence of topotecan by flow cytometry analysis relative to control; format: cell-based; details: hek293/r2, 2 h
T1 sequence (Q9UNQ0 whole entry): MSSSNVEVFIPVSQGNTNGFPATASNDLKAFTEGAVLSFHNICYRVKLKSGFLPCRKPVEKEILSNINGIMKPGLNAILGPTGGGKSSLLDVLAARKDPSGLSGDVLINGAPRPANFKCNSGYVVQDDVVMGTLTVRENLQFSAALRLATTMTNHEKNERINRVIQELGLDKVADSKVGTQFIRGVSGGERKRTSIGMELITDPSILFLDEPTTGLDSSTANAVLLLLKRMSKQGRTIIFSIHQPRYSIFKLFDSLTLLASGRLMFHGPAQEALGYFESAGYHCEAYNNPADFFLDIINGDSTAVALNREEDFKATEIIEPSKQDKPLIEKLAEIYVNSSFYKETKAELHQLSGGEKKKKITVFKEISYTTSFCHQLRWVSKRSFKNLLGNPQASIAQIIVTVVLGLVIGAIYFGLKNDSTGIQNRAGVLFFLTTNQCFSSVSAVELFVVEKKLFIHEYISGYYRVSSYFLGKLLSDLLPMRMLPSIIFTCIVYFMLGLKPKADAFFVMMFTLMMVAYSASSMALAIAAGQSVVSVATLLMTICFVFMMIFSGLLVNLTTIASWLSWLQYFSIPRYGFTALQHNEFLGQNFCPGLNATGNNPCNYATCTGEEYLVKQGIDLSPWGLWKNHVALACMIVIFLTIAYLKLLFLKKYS
Outline: (§3)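 5 × 10^5 HEK293/pcDNA3.1 or HEK293/R2 cells in 1 mL were incubated 2 hr at 37 °C with 50 μM topotecan or 5 μM mitoxantrone plus 1 or 2 μM modulator, with DMSO as the vehicle control. Cells were washed in cold PBS and resuspended in FACS buffer. Flow cytometry read FL1 (topotecan) or FL4 (mitoxantrone) over 50,000 events, normalized to wild-type cells.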

[6] = biological target: T1, Broad substrate specificity ATP-binding cassette transporter ABCG2; experiment: Inhibition of BCRP (unknown origin) expressed in human HEK293/R2 cells assessed as increase in intracellular mitoxantrone accumulation by measuring fold change at 1 uM after 2 hrs in presence of mitoxantrone by flow cytometry analysis relative to control; format: cell-based; details: hek293/r2, 2 h; outline: as §3
[7] = biological target: T1, Broad substrate specificity ATP-binding cassette transporter ABCG2; experiment: Inhibition of BCRP (unknown origin) expressed in wild type HEK293/pcDNA3.1 cells assessed as increase in intracellular topotecan accumulation at 1 to 2 uM after 2 hrs in presence of topotecan by flow cytometry analysis relative to control; format: cell-based; details: hek293, 2 h, dose 1-2 µM; outline: as §3
[8] = biological target: T1, Broad substrate specificity ATP-binding cassette transporter ABCG2; experiment: Inhibition of BCRP (unknown origin) expressed in wild type HEK293/pcDNA3.1 cells assessed as increase in intracellular mitoxantrone accumulation at 1 to 2 uM after 2 hrs in presence of mitoxantrone by flow cytometry analysis relative to control; format: cell-based; details: hek293, 2 h, dose 1-2 µM; outline: as §3
[9] = biological target: T1, Broad substrate specificity ATP-binding cassette transporter ABCG2; experiment: Inhibition of BCRP (unknown origin) expressed in wild-type HEK293 cells mediated mitoxantrone efflux assessed as intracellular mitoxantrone level at 2 uM preincubated with mitoxantrone for 1 hr followed by compound addition and measured upto 150 mins by flow cytometry analysis; format: cell-based; details: hek293, 2.5 h
Outline: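 Cells were preloaded with 5 μM mitoxantrone for 1 hr at 37 °C, washed, then kept in drug-free medium with or without 2 μM modulator. Cells were harvested at 0, 30, 60, 90, 120 and 150 min and intracellular mitoxantrone read by flow cytometry (FL4). Level is expressed as % of the 0-min value.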

HEK293 = experiment: Effect on BCRP protein expression in human HEK293/R2 cells at 1 to 3 uM after 24 hrs by flow cytometric analysis; format: functional, cell-based; details: dose 1-3 µM
Outline: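 HEK293/R2 and HEK293/pcDNA3.1 cells were exposed to 0, 1 or 3 μM compound for 24 hr, with 0.1–0.3% DMSO as solvent control. Cells were trypsinized and stained with FITC anti-human BCRP for 45 min at 4 °C, with an IgG2b-FITC isotype control. Surface signal was read by flow cytometry on FL1 over 50,000 events.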

BCRP (ABCG2) = biological target: T2, BCRP (ABCG2) (Homo sapiens, UniProt Q9UNQ0); experiment: Inhibition of BCRP (unknown origin) expressed in HEK293/R2 cells assessed as conformational change by measuring increase in 5D3 shift at 1 uM preincubated for 15 mins followed by FITC mouse antihuman BCRP antibody addition measured after 30 mins by flow cytometry analysis; format: cell-based; details: HEK293/R2 cells expressing BCRP, time 45 min
T2 sequence (Q9UNQ0 whole entry): T1 sequence (Q9UNQ0 whole entry)
Outline: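 5 × 10^5 HEK293/R2 cells in FACS buffer were shaken 15 min at 37 °C with 1 μM compound. FITC 5D3 anti-BCRP was then added for 30 min at 37 °C and fluorescence read by flow cytometry on FL1. Compound-only background was subtracted and the untreated DMSO shift removed. Result is % of the 1 μM Ko143-induced shift.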

BCRP (ABCG2) ATPase = biological target: T3, BCRP (ABCG2) ATPase (Homo sapiens, UniProt Q9UNQ0); experiment: Effect on vanadate sensitive BCRP ATPase activity in human S1-M1-80 cell membranes preincubated for 30 mins followed by ATP addition and measured after 1 hr by colorimetric assay
T3 sequence (Q9UNQ0 whole entry): T1 sequence (Q9UNQ0 whole entry)

Q: For `COC(=O)c1cccc(COc2c(-c3ccc(OCCCCc4cn(Cc5ccccc5)nn4)cc3)oc3ccccc3c2=O)c1`, which Ratio EC50 (Homo sapiens [1]) is on record?
A: 96

Q: What about the Ratio EC50 (Homo sapiens [2]) of the same compound?
A: 143

Q: What about the Ratio EC50 (Homo sapiens [3]) of the same compound?
A: 52

Q: And the Ratio EC50 (Homo sapiens [4])?
A: 68

Q: What about the “fold change (FC)” value [5] of the same compound?
A: 8.1

Q: And the “fold change (FC)” value [6]?
A: 5.9

Q: And the “inhibition (INH)” value [7]?
A: Not Active

Q: And the “inhibition (INH)” value [8]?
A: Not Active

Q: What about the “inhibition (INH)” value [9] of the same compound?
A: Not Active

Q: What about the Activity (HEK293) of the same compound?
A: inactive

Q: And the inhibition at 0.5 h, 1 µM (BCRP (ABCG2))?
A: 100%

Q: And the activity at 1 h (BCRP (ABCG2) ATPase)?
A: 120%
